Source: ChEMBL document CHEMBL1135880, “Synthesis and X-ray studies of chiral allosteric modifiers of hemoglobin” (J Med Chem, 2002)

What was measured:
[1] = biological target: T1, Hemoglobin HbA (Homo sapiens) (UniProt P69905+P68871); assay: Ability to right-shift the oxygen equilibrium curves (OECs) quantified by ability to increase in P50 at which Hb was 50% saturated with oxygen in the […] of the effector.; format: functional
[2] = biological target: T1, Hemoglobin HbA (Homo sapiens); assay: Ability to right-shift the oxygen equilibrium curves (OECs) quantified by ability to increase in P50 at which Hb was 50% saturated with oxygen in the presence of the effector at the concentration of 5 mM.; format: functional
Method in brief: (§1)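 Human whole blood; DMSO stock 200 mM, final 5 mM effector, DMSO-only control. Duplicate samples equilibrated ~10 min at 37 °C in tonometers against gas mixtures of 2.95%, 5.85% and 8.75% O2 with 5.8% CO2, balance N2. pO2 and sO2 read on blood gas analyzer and co-oximeter. P50 and n50 from nonlinear regression; ΔP50 = P50 effector − P50 control.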

[3] = biological target: T1, Hemoglobin HbA (Homo sapiens); assay: Oxygen pressure in mmHg at which Hb is 50% saturated with oxygen at 50-60 uM heme concentration and in the presence of 0.5 mM effector.; format: functional
[4] = biological target: T1, Hemoglobin HbA (Homo sapiens); assay: The difference in the partial pressure of oxygen at 50% saturated Hb; format: functional; method in brief: as §1
[5] = biological target: T1, Hemoglobin HbA (Homo sapiens); assay: Ability to right-shift the oxygen equilibrium curves (OECs) quantified by ability to increase in P50 in whole blood analyses.; format: functional, tissue-based; method in brief: as §1
[6] = biological target: T1, Hemoglobin HbA (Homo sapiens); assay: Ratio of […] (P50 control value with no effector present 5.0 mmHg, in case of DMSO is 4.7 mmHg ); format: functional
[7] = biological target: T1, Hemoglobin HbA (Homo sapiens); assay: The Hill coefficient at 50% saturation (n50) between 40 and 60% oxygen saturation (n50 control value with no effector present, 2.7).; format: protein-complex assay
[8] = biological target: T1, Hemoglobin HbA (Homo sapiens); assay: The Hill coefficient at 50% saturation (n50) in the presence of effector.; format: protein-complex assay; method in brief: as §1
[9] = biological target: T1, Hemoglobin HbA (Homo sapiens); assay: Ability to right-shift the oxygen equilibrium curves (OECs) quantified by ability to increase in P50 at which Hb was 50% saturated with oxygen in the […] of the effector at the concentration of 5 mM.; format: functional; method in brief: as §1

T1 sequence (P68871 2-147 partner limits assumed): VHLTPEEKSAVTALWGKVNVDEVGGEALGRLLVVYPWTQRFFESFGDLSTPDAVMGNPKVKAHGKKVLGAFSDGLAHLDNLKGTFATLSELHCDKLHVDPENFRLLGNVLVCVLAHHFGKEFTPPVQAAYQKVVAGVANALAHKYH
T1 sequence (P69905 2-142 limits assumed): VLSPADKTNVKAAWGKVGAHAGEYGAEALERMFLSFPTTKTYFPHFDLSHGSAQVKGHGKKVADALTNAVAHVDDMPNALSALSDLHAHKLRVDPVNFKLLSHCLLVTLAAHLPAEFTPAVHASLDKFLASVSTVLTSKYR

| Structure (SMILES) | P50e [1] [mmHg] | P50e [2] [mmHg] | P50e [3] [mmHg] | Delta P50 [4] | P50c [5] [mmHg] | P50e / P50c [6] | Hill coefficient (n50) [7] | n50e [8] | P50e [9] [mmHg] |
| --- | --- | --- | --- | --- | --- | --- | --- | --- | --- |
| Cc1cc(C)cc(NC(=O)Cc2ccc(OC3(C(=O)N[C@H](CO)C(=O)O)CCCC3)cc2)c1 | 31.1 | 34 | 11.2 | 5.4 | 27.1 | 2.3 | 2.6 | 2.1 | – |
| Cc1cc(C)cc(NC(=O)Cc2ccc(OC3(C(=O)N[C@H](Cc4ccc(O)cc4)C(=O)O)CCCC3)cc2)c1 | 47 | 49 | 48.6 | 20.8 | 27.2 | 9.7 | 2.3 | 2 | – |
| Cc1cc(C)cc(NC(=O)Cc2ccc(OC3(C(=O)N[C@@H](C(=O)O)C(C)O)CCCC3)cc2)c1 (some centres not stated) | 39.7 | 41.1 | 14.3 | 12.9 | 27.5 | 2.9 | 2.6 | 2.2 | – |
| Cc1cc(C)cc(NC(=O)Cc2ccc(OC3(C(=O)N[C@H](C)C(=O)O)CCCC3)cc2)c1 | 50.3 | 52.1 | 13.8 | 21.9 | 29.4 | 2.8 | 2.6 | 1.7 | – |
| Cc1cc(C)cc(NC(=O)Cc2ccc(OC3(C(=O)N[C@H](Cc4ccccc4)C(=O)O)CCCC3)cc2)c1 | 48.1 | 49.8 | 8.2 | 20.3 | 28.7 | 1.7 | 2.6 | 1.9 | – |
| Cc1cc(C)cc(NC(=O)Cc2ccc(OC3(C(=O)NCC(=O)O)CCCC3)cc2)c1 | 50 | 52.6 | 12 | 25.1 | 26.2 | 2.4 | 2.6 | 2.1 | – |
| CSCC[C@@H](NC(=O)C1(Oc2ccc(CC(=O)Nc3cc(C)cc(C)c3)cc2)CCCC1)C(=O)O | 44.8 | 45.5 | 9.5 | 20.6 | 24.5 | 1.9 | 2.8 | 2.1 | – |
| Cc1cc(C)cc(NC(=O)Cc2ccc(OC3(C(=O)N[C@@H](CC(C)C)C(=O)O)CCCC3)cc2)c1 | 70.6 | 71.3 | 21.3 | 41.5 | 29.4 | 4.3 | 2.7 | 1.8 | – |
| Cc1cc(C)cc(NC(=O)Cc2ccc(OC3(C(=O)N[C@H](CC(=O)O)C(=O)O)CCCC3)cc2)c1 | 50.2 | 55.3 | 16.1 | 26.6 | 26.2 | 3.2 | 2.6 | 1.9 | – |
| CC[C@@H](C)[C@@H](NC(=O)C1(Oc2ccc(CC(=O)Nc3cc(C)cc(C)c3)cc2)CCCC1)C(=O)O | 38.9 | 40.6 | 12.3 | 13.2 | 26.5 | 2.5 | 2.6 | 2.3 | – |
| CSCC[C@H](NC(=O)C1(Oc2ccc(CC(=O)Nc3cc(C)cc(C)c3)cc2)CCCC1)C(=O)O | 50.7 | 56.8 | 18.1 | 26.6 | 27.1 | 3.6 | 2.6 | 2.3 | – |
| Cc1cc(C)cc(NC(=O)Cc2ccc(OC3(C(=O)N[C@H](CCC(=O)O)C(=O)O)CCCC3)cc2)c1 | 50.1 | 51.4 | 16.8 | 22.5 | 28.3 | 3.4 | 2.6 | 2 | – |
| Cc1cc(C)cc(NC(=O)Cc2ccc(OC3(C(=O)N[C@H](C(=O)O)C(C)C)CCCC3)cc2)c1 | 53.9 | 54.8 | 13 | 28.6 | 25.7 | 2.6 | 2.7 | 2 | – |
| Cc1cc(C)cc(NC(=O)Cc2ccc(OC3(C(=O)O)CCCC3)cc2)c1 | 67.7 | 74.7 | – | 42.3 | 28.9 | 5.1 | 2.4 | 1.7 | – |
| Cc1cc(C)cc(NC(=O)Cc2ccc(OC3(C(=O)N[C@@H](CCCCN)C(=O)O)CCCC3)cc2)c1 | 27.2 | 29 | 5.8 | -0.2 | 28.3 | 1.2 | 2.3 | 2.7 | – |
| Cc1cc(C)cc(NC(=O)Cc2ccc(OC3(C(=O)N[C@@H](C(=O)O)C(C)C)CCCC3)cc2)c1 | 56.6 | 57.3 | 13.9 | 30.2 | 26.7 | 2.8 | 2.6 | 1.9 | – |
| Cc1cc(C)cc(NC(=O)Cc2ccc(OC3(C(=O)N[C@@H](Cc4ccc5[nH]ccc5c4)C(=O)O)CCCC3)cc2)c1 | 47.2 | 48.8 | 37 | 20.2 | 27.9 | 7.4 | 2.3 | 2 | – |
| Cc1cc(C)cc(NC(=O)Cc2ccc(OC3(C(=O)N[C@@H](Cc4ccccc4)C(=O)O)CCCC3)cc2)c1 | 64.1 | 67.5 | 12.4 | 38.4 | 27.4 | 2.6 | 2.7 | 1.8 | – |
| Cc1cc(C)cc(NC(=O)Cc2ccc(OC3(C(=O)N[C@H](CC(C)C)C(=O)O)CCCC3)cc2)c1 | 41.9 | 42.6 | 9.4 | 15.2 | 27.1 | 1.9 | 2.6 | 2.3 | – |
| Cc1cc(C)cc(NC(=O)Cc2ccc(OC3(C(=O)N[C@@H](CO)C(=O)O)CCCC3)cc2)c1 | 38.7 | 44.7 | 17.1 | 15.5 | 26.2 | 3.4 | 2.6 | 2.3 | – |
| Cc1cc(C)cc(NC(=O)Cc2ccc(OC3(C(=O)N[C@@H](CCCCNC(=O)OCc4ccccc4)C(=O)O)CCCC3)cc2)c1 | 39.5 | 45 | 29.5 | 14 | 28.3 | 5.9 | 2.4 | 2.1 | – |
| Cc1cc(C)cc(NC(=O)Cc2ccc(OC3(C(=O)N[C@H](CSCc4ccccc4)C(=O)O)CCCC3)cc2)c1 | 30.6 | 33.3 | 43 | 7.2 | 24.8 | 8.6 | 2.1 | 2.3 | – |
| Cc1cc(C)cc(NC(=O)Cc2ccc(OC3(C(=O)N4CCC[C@H]4C(=O)O)CCCC3)cc2)c1 | 41.1 | 42.5 | 13.5 | 17 | 24.8 | 2.7 | 2.7 | 2.3 | – |
| Cc1cc(C)cc(NC(=O)Cc2ccc(OC3(C(=O)N[C@H](Cc4ccc5[nH]ccc5c4)C(=O)O)CCCC3)cc2)c1 | – | 49.9 | 37.1 | 20 | 28.7 | 7.4 | 2.1 | 2.1 | 47.5 |
| Cc1cc(C)cc(NC(=O)Cc2ccc(OC3(C(=O)N[C@@H](C)C(=O)O)CCCC3)cc2)c1 | 42.8 | 46.2 | 10.5 | 17.6 | 26.8 | 2.1 | 2.7 | 2.1 | – |
| Cc1cc(C)cc(NC(=O)Cc2ccc(OC3(C(=O)N[C@H](CCCCN)C(=O)O)CCCC3)cc2)c1 | 26.7 | 28.6 | 8.1 | -0.6 | 28.3 | 1.6 | 2.4 | 2.7 | – |
| Cc1cc(C)cc(NC(=O)Cc2ccc(OC(C)(C)C(=O)O)cc2)c1 | 80 | 82.6 | – | 51.5 | 29.8 | 4.7 | 2.3 | 1.5 | – |
| Cc1cc(C)cc(NC(=O)Cc2ccc(OC3(C(=O)N[C@H](CCCCNC(=O)OCc4ccccc4)C(=O)O)CCCC3)cc2)c1 | 27.6 | 28.2 | 22.4 | 0.4 | 27.5 | 4.5 | 2.5 | 2.5 | – |
